Test results taken from ChEMBL document CHEMBL1152572, “Synthesis and antimalarial activity of new chloroquine analogues carrying a multifunctional linear side chain” (Bioorg Med Chem, 2009).

Key:
Plasmodium falciparum [1] = assay: Antiplasmodial activity against chloroquine-sensitive Plasmodium falciparum HB3 assessed as SYBR Green 1 fluorescence emission after 72 hrs; type: functional, organism-based; settings: HB3, 72 h
Summary of the method: (§1)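 Sorbitol-synchronized P. falciparum cultures (>95% ring stage) exposed to serial drug dilutions in complete medium at 0.5% parasitemia, 1% hematocrit final. Incubated 72 h, 37 °C. SYBR Green I then added, 1 h at 37 °C. Fluorescence read at 530 nm emission, 490 nm excitation. Each dilution run in triplicate; IC50 averaged from at least two separate assays.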

Plasmodium falciparum [2] = assay: Antiplasmodial activity against chloroquine-resistant Plasmodium falciparum Dd2 assessed as SYBR Green 1 fluorescence emission after 72 hrs; type: functional, organism-based; settings: Dd2, 72 h; summary of the method: as §1
[3] = Resistance index, ratio IC50 for chloroquine-resistant Plasmodium falciparum Dd2 to IC50 for chloroquine-sensitive Plasmodium falciparum HB3; type: functional

Structure (SMILES) | IC50 (Plasmodium falciparum [1]) [nM] | IC50 (Plasmodium falciparum [2]) [nM] | Ratio IC50 [3]
CCN(CC)CCCCCN(CC)CCNc1ccnc2cc(Cl)ccc12 | 8.9 | 38.7 | 4.3
CCN(CC)CCC(=O)NCCNc1ccnc2cc(Cl)ccc12 | – | – | 24.1
CCN(CC)CCC(=O)NCCOc1ccnc2cc(Cl)ccc12 | 1710 | 1460 | 0.9
CCN(CC)CCCN(CC)CCCOc1ccnc2cc(Cl)ccc12 | 77.5 | 108 | 1.4
CCN(CC)CC(=O)NCCNc1ccnc2cc(Cl)ccc12 | 715 | 3360 | 4.7
CCN(CC)CCN(CCNc1ccnc2cc(Cl)ccc12)CCN(CC)CC | 7 | 151 | 21.5
CCN(CC)CCCCN(CC)CCNc1ccnc2cc(Cl)ccc12 | 5.1 | 36.2 | 7.1
CCN(CC)CCC(=O)NCCCOc1ccnc2cc(Cl)ccc12 | 2320 | 752 | 0.3
CCN(CC)CCCCCCNCCNc1ccnc2cc(Cl)ccc12 | 68.9 | 231 | 3.4
CCN(CC)CCCC(=O)NCCNc1ccnc2cc(Cl)ccc12 | 225 | 1190 | 5.3
CCN(CC)CCCCNCCNc1ccnc2cc(Cl)ccc12 | 30.7 | 1270 | 41.5
CCN(CC)CCCCCCN(CC)CCNc1ccnc2cc(Cl)ccc12 | 5 | 19.9 | 4
CCN(CC)CCN(CC)CCNc1ccnc2cc(Cl)ccc12 | 5 | 53 | 10.5
CCN(CC)CCCNCCCOc1ccnc2cc(Cl)ccc12 | 19.7 | 240 | 12.2
CCN(CC)CCNCCNc1ccnc2cc(Cl)ccc12 | 10.8 | 1570 | 145
CCN(CC)CCCCCC(=O)NCCNc1ccnc2cc(Cl)ccc12 | 287 | 2700 | 9.4
CCN(CC)CCCCCNCCNc1ccnc2cc(Cl)ccc12 | 28.9 | 459 | 15.9
CCN(CC)CCCCC(=O)NCCNc1ccnc2cc(Cl)ccc12 | 228 | 1190 | 5.2
CCN(CC)CCCNCCOc1ccnc2cc(Cl)ccc12 | 94.6 | 214 | 2.3
CCN(CC)CCCN(CC)CCOc1ccnc2cc(Cl)ccc12 | 321 | 409 | 1.3
